Measured values: ChEMBL document CHEMBL1926538, “3,5-Disubstituted-thiazolidine-2,4-dione analogs as anticancer agents: design, synthesis and biological characterization” (Eur J Med Chem, 2012)
Active and inactive are the calls of the source. No cut-off for these calls is given here.

Experiments:
[1] = tested on: U-937; assay: Induction of apoptosis in human U937 cells assessed as early apoptotic cells at 3 uM after 18 hrs by annexinV-propidium iodide staining-based flow cytometric analysis (reference value: 4.3%); format: functional
[2] = tested on: U-937; assay: Induction of apoptosis in human U937 cells assessed as viable cells at 10 uM after 3 hrs by annexinV-propidium iodide staining-based flow cytometric analysis (reference value: 86.3%); format: functional; conditions: U-937, 3 h, read-out: Activity
[3] = tested on: U-937; assay: Induction of apoptosis in human U937 cells assessed as necrotic cells at 3 uM after 18 hrs by annexinV-propidium iodide staining-based flow cytometric analysis (reference value: 0.7%); format: functional
[4] = tested on: U-937; assay: Induction of apoptosis in human U937 cells assessed as viable cells at 3 uM after 3 hrs by annexinV-propidium iodide staining-based flow cytometric analysis (reference value: 86.3%); format: functional; conditions: U-937, 3 h, read-out: Activity
[5] = target: Mitogen-activated protein kinase 1 (Homo sapiens) (UniProt P28482); assay: Inhibition of Erk2 at 10 uM
[6] = tested on: U-937; assay: Growth inhibition of human U937 cells after 72 hrs by MTS assay in presence of 320 uM AMPK activator AICA; format: functional, cell-based
Method in brief: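 U937 cells exposed 72 h, with or without AICA 320 µM, then MTS added. Absorbance read at 490 nm, expressed as percentage of untreated controls. Data are mean percentage viability, n = 6, error bars SEM.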

[7] = target: Ribosomal protein S6 kinase alpha-1 (Homo sapiens) (UniProt Q15418); assay: Inhibition of RSK1 at 10 uM
[8] = tested on: U-937; assay: Induction of apoptosis in human U937 cells assessed as late apoptotic cells at 10 uM after 3 hrs by annexinV-propidium iodide staining-based flow cytometric analysis (reference value: 8.6%); format: functional
[9] = Induction of apoptosis in human M12 cells assessed as viable cells at 20 uM after 24 hrs by annexinV-propidium iodide staining-based flow cytometric analysis (reference value: 80.18%); format: functional; conditions: M12, 24 h, read-out: Activity
[10] = Inhibition of PKA at 10 uM
[11] = tested on: U-937; assay: Induction of apoptosis in human U937 cells assessed as viable cells at 10 uM after 18 hrs by annexinV-propidium iodide staining-based flow cytometric analysis (reference value: 87.2%); format: functional; conditions: U-937, 18 h, read-out: Activity
[12] = target: MAP kinase-activated protein kinase 2 (Homo sapiens) (UniProt P49137); assay: Inhibition of MAPKAPK2 at 10 uM
[13] = tested on: U-937; assay: Induction of apoptosis in human U937 cells assessed as early apoptotic cells at 3 uM after 3 hrs by annexinV-propidium iodide staining-based flow cytometric analysis (reference value: 2.8%); format: functional
[14] = target: Hepatocyte growth factor receptor (Homo sapiens) (UniProt P08581); assay: Inhibition of MET at 10 uM
[15] = target: Mitogen-activated protein kinase kinase kinase kinase 4 (Homo sapiens) (UniProt O95819); assay: Inhibition of HGK at 10 uM
[16] = target: Tyrosine-protein kinase SYK (Homo sapiens) (UniProt P43405); assay: Inhibition of SYK at 10 uM
[17] = tested on: DU-145; assay: Growth inhibition of human DU145 cells after 24 hrs by MTS assay; format: functional, cell-based
Method in brief: (§1)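 Cells in RPMI 1640 with 10% heat-inactivated FBS, seeded 2 × 10⁴ cells/well and exposed 24 h. MTS reagent added, then 1 h further incubation at 37 °C, 5% CO₂. Formazan absorbance read at 490 nm. Viability expressed as percentage of untreated controls.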

[18] = tested on: U-937; assay: Induction of apoptosis in human U937 cells assessed as early apoptotic cells at 10 uM after 3 hrs by annexinV-propidium iodide staining-based flow cytometric analysis (reference value: 2.8%); format: functional
[19] = target: RAF proto-oncogene serine/threonine-protein kinase (Homo sapiens) (UniProt P04049); assay: Inhibition of […] phosphorylation in human U937 cells 1 to 10 uM after 1 hr by Western blot analysis; format: cell-based; conditions: U-937
Method in brief: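 U937 cells at 5 × 10^5/mL were exposed to compound for 1 h, then sonicated in SDS/DTT sample buffer with protease inhibitors plus 1 mM orthovanadate and pyrophosphate, and boiled 5 min. Blots were blocked in 5% milk, probed with primary antibody overnight at 4 °C and 1:2000 HRP secondary, and read by chemiluminescence. α-Tubulin reprobe served as loading control. Blots shown represent one of three experiments.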

[20] = tested on: U-937; assay: Induction of apoptosis in human U937 cells assessed as necrotic cells at 3 uM after 3 hrs by annexinV-propidium iodide staining-based flow cytometric analysis (reference value: 2.3%); format: functional
[21] = target: RAF proto-oncogene serine/threonine-protein kinase (Homo sapiens) (UniProt P04049); assay: Inhibition of raf-mediated MEK phosphorylation in human U937 cells at 3 uM after 1 hr by Western blot analysis; format: cell-based; conditions: U-937
Method in brief: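 Cells in RPMI 1640 with 10% heat-inactivated FBS, 37 °C, 5% CO2; treated in growing medium (DU145 24 h; U937 1 h at 5 × 10⁵/mL). Lysed by sonication in SDS sample buffer with protease inhibitors plus 1 mM orthovanadate and pyrophosphate, boiled 5 min. Blots blocked in 5% milk, primary antibodies 1:1000 overnight at 4 °C, HRP secondary 1:2000, chemiluminescence; α-tubulin loading control.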

[22] = target: RAC-beta serine/threonine-protein kinase (Homo sapiens) (UniProt P31751); assay: Inhibition of AKT2 at 10 uM
[23] = target: 3-phosphoinositide-dependent protein kinase 1 (Homo sapiens) (UniProt O15530); assay: Inhibition of PDK1 at 10 uM
[24] = tested on: U-937; assay: Induction of apoptosis in human U937 cells assessed as late apoptotic cells at 10 uM after 18 hrs by annexinV-propidium iodide staining-based flow cytometric analysis (reference value: 7.8%); format: functional
[25] = tested on: DU-145; assay: Induction of apoptosis in human DU145 cells assessed as late apoptotic cells at 20 uM after 24 hrs by annexinV-propidium iodide staining-based flow cytometric analysis (reference value: 5.1%); format: functional
[26] = target: Serine/threonine-protein kinase PAK 2 (Homo sapiens) (UniProt Q13177); assay: Inhibition of PAK2 at 10 uM
[27] = target: Rho-associated protein kinase 2 (Homo sapiens) (UniProt O75116); assay: Inhibition of ROCK2 at 10 uM
[28] = target: MAP kinase-activated protein kinase 5 (Homo sapiens) (UniProt Q8IW41); assay: Inhibition of PRAK at 10 uM
[29] = target: Serine/threonine-protein kinase Chk2 (Homo sapiens) (UniProt O96017); assay: Inhibition of CHK2 at 10 uM
[30] = tested on: DU-145; assay: Induction of apoptosis in human DU145 cells assessed as viable cells at 20 uM after 24 hrs by annexinV-propidium iodide staining-based flow cytometric analysis (reference value: 89%); format: functional; conditions: DU-145, 24 h, read-out: Activity
[31] = tested on: M12; assay: Growth inhibition of human M12 cells after 24 hrs by MTS assay; format: functional, cell-based; method in brief: as §1
[32] = tested on: U-937; assay: Induction of apoptosis in human U937 cells assessed as necrotic cells at 3 uM after 6 hrs by annexinV-propidium iodide staining-based flow cytometric analysis (reference value: 1.2%); format: functional
[33] = target: Serine/threonine-protein kinase D2 (Homo sapiens) (UniProt Q9BZL6); assay: Inhibition of PKD2 at 10 uM
Sequence of Serine/threonine-protein kinase D2 (Homo sapiens) (Q9BZL6 whole entry): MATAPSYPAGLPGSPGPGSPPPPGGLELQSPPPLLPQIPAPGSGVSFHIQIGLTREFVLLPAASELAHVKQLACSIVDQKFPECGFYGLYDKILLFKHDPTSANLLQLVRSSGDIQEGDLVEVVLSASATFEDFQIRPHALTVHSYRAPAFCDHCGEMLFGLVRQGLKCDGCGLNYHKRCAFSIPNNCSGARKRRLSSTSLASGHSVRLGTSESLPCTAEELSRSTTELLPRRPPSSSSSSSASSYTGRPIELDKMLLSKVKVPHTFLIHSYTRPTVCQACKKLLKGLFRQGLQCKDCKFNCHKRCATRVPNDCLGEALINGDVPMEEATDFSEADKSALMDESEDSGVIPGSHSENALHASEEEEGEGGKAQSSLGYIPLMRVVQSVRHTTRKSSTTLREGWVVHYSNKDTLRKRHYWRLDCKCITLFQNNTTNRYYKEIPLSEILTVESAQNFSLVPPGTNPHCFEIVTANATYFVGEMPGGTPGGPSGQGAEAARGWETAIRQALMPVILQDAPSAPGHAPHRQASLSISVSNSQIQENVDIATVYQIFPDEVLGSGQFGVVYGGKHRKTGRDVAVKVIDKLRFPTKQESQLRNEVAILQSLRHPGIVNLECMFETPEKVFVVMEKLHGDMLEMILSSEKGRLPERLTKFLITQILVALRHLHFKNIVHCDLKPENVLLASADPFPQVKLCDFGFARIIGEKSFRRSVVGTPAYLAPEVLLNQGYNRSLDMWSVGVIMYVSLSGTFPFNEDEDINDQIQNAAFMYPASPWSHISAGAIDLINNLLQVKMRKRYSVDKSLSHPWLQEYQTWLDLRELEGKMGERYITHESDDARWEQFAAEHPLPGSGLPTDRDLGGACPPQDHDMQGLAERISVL

Sequence of RAF proto-oncogene serine/threonine-protein kinase (Homo sapiens) (P04049 whole entry): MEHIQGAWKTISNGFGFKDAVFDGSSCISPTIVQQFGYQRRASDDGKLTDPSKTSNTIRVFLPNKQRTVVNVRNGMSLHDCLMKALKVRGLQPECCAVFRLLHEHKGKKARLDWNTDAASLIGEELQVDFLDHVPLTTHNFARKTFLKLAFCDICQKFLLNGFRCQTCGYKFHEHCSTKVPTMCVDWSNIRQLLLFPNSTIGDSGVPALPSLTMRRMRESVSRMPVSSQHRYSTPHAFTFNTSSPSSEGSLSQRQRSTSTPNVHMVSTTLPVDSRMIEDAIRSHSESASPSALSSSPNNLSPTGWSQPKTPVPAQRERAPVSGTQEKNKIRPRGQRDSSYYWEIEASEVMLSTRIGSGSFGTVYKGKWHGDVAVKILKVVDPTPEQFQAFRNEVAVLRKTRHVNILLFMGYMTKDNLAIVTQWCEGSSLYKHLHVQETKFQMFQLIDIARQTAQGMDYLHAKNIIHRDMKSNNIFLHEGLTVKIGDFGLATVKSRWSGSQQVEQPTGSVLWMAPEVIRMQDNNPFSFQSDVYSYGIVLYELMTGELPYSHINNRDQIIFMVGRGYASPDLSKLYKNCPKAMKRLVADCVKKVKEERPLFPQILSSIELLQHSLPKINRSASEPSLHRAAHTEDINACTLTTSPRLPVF
Sequence of Rho-associated protein kinase 2 (Homo sapiens) (O75116 whole entry, looked up): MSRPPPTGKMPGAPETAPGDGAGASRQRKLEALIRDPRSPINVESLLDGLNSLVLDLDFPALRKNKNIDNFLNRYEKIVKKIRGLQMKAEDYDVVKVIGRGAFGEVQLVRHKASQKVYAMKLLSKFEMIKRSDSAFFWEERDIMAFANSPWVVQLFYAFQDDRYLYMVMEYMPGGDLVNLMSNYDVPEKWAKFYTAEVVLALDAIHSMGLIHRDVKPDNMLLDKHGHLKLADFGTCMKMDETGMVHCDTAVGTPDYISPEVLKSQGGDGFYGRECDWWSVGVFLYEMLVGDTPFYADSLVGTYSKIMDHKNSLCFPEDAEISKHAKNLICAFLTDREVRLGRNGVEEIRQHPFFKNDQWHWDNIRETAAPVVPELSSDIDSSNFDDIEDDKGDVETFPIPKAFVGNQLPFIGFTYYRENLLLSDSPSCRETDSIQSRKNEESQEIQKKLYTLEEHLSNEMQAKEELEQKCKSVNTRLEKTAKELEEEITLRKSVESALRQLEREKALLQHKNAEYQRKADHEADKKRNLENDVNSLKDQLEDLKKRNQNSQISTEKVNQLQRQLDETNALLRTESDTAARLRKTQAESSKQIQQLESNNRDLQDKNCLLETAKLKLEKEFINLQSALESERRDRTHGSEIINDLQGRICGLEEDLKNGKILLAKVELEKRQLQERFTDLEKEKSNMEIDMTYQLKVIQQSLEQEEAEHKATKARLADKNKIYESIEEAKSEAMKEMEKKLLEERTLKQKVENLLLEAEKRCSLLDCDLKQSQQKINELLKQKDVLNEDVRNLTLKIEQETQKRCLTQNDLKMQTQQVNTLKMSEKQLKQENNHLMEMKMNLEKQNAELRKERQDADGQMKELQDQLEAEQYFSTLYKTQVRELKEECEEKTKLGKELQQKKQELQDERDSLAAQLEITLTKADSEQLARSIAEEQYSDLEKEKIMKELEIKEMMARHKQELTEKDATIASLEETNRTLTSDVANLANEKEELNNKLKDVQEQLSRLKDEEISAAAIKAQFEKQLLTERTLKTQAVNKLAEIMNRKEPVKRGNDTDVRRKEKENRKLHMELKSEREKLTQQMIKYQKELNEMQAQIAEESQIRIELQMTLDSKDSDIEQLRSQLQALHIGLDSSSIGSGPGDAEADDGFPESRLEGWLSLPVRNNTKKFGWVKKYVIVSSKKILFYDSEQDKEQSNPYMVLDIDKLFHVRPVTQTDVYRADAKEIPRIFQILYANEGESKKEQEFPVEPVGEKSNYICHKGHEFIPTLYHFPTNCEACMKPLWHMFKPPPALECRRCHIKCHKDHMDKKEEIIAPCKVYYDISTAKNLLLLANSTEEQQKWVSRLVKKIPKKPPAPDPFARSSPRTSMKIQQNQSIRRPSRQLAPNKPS
Sequence of 3-phosphoinositide-dependent protein kinase 1 (Homo sapiens) (O15530 whole entry, looked up): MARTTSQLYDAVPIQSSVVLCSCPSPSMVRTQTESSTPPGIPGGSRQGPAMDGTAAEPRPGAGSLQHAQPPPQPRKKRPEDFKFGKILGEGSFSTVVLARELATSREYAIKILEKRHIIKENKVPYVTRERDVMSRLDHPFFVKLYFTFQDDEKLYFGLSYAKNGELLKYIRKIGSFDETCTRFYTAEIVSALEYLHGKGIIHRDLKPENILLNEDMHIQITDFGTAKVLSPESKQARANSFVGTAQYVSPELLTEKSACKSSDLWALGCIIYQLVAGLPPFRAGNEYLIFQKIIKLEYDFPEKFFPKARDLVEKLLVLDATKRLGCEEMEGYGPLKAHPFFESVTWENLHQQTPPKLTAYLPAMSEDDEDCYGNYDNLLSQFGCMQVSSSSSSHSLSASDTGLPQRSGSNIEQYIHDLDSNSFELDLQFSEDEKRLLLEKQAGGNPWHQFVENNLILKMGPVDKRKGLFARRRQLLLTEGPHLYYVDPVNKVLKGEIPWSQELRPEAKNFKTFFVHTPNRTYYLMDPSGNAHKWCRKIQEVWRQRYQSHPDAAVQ
Sequence of MAP kinase-activated protein kinase 5 (Homo sapiens) (Q8IW41 whole entry): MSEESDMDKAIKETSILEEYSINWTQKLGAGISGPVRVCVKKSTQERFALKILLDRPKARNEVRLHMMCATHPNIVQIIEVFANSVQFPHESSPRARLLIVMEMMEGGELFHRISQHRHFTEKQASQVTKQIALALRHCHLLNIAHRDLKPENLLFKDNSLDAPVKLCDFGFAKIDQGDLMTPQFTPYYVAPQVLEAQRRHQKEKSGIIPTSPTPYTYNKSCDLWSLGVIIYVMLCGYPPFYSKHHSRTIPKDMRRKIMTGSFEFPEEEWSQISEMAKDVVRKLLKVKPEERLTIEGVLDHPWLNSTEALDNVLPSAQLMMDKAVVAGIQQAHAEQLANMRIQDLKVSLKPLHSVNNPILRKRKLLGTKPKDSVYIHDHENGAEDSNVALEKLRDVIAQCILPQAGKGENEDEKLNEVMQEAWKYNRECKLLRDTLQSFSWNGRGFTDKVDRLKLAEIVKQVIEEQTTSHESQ
Sequence of Mitogen-activated protein kinase 1 (Homo sapiens) (P28482 whole entry): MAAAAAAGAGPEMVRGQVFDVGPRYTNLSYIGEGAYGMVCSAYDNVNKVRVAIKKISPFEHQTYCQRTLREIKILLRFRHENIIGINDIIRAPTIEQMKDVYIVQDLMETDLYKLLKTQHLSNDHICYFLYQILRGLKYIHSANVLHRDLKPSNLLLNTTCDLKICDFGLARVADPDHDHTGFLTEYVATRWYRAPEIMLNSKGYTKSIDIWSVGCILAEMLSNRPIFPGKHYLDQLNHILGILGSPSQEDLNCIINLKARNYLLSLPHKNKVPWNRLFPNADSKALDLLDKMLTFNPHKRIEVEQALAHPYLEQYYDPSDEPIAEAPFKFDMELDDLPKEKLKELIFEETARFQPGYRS
Sequence of Serine/threonine-protein kinase PAK 2 (Homo sapiens) (Q13177 whole entry): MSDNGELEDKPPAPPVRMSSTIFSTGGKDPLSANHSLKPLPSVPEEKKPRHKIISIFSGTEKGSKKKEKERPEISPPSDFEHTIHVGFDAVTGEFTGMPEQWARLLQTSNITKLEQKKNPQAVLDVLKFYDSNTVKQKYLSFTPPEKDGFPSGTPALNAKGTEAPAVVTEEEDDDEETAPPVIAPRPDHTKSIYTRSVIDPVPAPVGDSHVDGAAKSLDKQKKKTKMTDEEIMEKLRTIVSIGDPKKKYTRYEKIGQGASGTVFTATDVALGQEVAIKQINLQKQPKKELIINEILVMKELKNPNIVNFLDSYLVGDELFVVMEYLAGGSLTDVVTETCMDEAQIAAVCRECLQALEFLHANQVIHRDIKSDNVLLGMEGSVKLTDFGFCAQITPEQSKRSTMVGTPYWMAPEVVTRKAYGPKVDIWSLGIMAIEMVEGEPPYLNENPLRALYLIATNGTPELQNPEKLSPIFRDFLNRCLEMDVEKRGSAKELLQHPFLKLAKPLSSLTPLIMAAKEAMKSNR

inhibition [5]: 11% | inhibition [7]: 2% | inhibition [10]: -3% | inhibition [12]: 3% | inhibition [14]: -1% | inhibition [15]: -1% | inhibition [16]: 9% | inhibition [19]: Active | inhibition [21]: Active | inhibition [22]: 8% | inhibition [23]: -2% | inhibition [26]: 10% | inhibition [27]: -1% | inhibition [28]: 4% | inhibition [29]: 8% | inhibition [33]: 0%
SMILES: NCCN1C(=O)S/C(=C\CCC2CCCCC2)C1=O
Activity [1]: 3.5% | viability at 10 µM [2]: 62.8% | Activity [3]: 0.7% | viability at 3 µM [4]: 86.9% | growth inhibition (GI) [6]: Active | Activity [8]: 11% | viability at 20 µM [9]: 5.1% | viability at 10 µM [11]: 42.9% | Activity [13]: 3.5% | growth inhibition (GI) [17]: Active | Activity [18]: 23.8% | Activity [20]: 1.9% | Activity [24]: 40.9% | Activity [25]: 23% | viability at 20 µM [30]: 65.5% | growth inhibition (GI) [31]: Active | Activity [32]: 2.1%
